Our source for the Activity, ECmax and inhibition values is ChEMBL document CHEMBL4376893, “Identification of Psychoplastogenic N,N-Dimethylaminoisotryptamine (isoDMT) Analogues through Structure-Activity Relationship Studies” (2020).

The species entered for one assay is Danio rerio. As to the kind of experiment: Induction of acute behavioural changes in wild type zebrafish Singapore at 7 days post-fertilization stage after 1 hr by imaging analysis. The format is functional. In short, it runs like this: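 Wild-type Singapore larvae at 7 dpf, 8 per well in 300 μL egg water, rested 1 h at RT. DMSO stocks added (0.4% DMSO), then 1 h RT incubation. After 5 min dark acclimation, a 17-min acoustic/visual stimulus battery was run under IR video. Locomotion was taken as changed pixels. Random-forest out-of-bag accuracy versus vehicle wells was used, n = 21 wells.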

In assay [1] the test system is Mus musculus. As to the kind of experiment: Induction of head-twitch response in C57BL/6J mouse assessed as reduction in hallucinogenic potential at 1 to 50 mg/kg, iv measured after 20 mins. The class given is functional, organism-based.
The subject of assay [2] is Cortical neurone. Nature of the assay: Induction of dendritogenesis in Sprague-Dawley rat cortical neurons assessed as dendritic arbor complexity at 10 uM after 1 hr supplemented with fresh neurobasal medium measured after 71 hrs by Alexa Fluor 488 dye based imaging analysis. The format is functional, cell-based. In outline: (§1)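 Cortical neurons from timed-pregnant Sprague Dawley rats, about 15,000 cells/well in B27 Neurobasal. On DIV3, dosed 1 h at 0.1% DMSO (10 μM standard; 10 pM–10 μM in concentration-response runs), then medium replaced and grown 71 h. PFA-fixed, MAP2 immunostained with Alexa Fluor 488 secondary, 20x imaging. Blinded Sholl analysis, Nmax = maximum crossings; ≥6 wells over 2 plates from independent dams.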

In assay [3] the test system is Cortical neurone. Nature of the assay: Induction of dendritogenesis in Sprague-Dawley rat cortical neurons assessed as increase in dendritic arbor complex at 1 nM after 1 hr supplemented with fresh neurobasal medium measured after 71 hrs by Alexa Fluor 488 dye based imaging analysis. The class given is functional, cell-based. In outline: as §1
For assay [4], the system named is Mus musculus. Nature of the assay: Induction of head-twitch response in iv dosed C57BL/6J mouse assessed as reduction in hallucinogenic potential measured after 20 mins. The format is functional, organism-based.
In assay [5] the target is 5-hydroxytryptamine receptor 2A (Rattus norvegicus) (UniProt P14842). The settings on record: Sprague-Dawley, 1 uM.
5-hydroxytryptamine receptor 2A (Rattus norvegicus), sequence (P14842 whole entry): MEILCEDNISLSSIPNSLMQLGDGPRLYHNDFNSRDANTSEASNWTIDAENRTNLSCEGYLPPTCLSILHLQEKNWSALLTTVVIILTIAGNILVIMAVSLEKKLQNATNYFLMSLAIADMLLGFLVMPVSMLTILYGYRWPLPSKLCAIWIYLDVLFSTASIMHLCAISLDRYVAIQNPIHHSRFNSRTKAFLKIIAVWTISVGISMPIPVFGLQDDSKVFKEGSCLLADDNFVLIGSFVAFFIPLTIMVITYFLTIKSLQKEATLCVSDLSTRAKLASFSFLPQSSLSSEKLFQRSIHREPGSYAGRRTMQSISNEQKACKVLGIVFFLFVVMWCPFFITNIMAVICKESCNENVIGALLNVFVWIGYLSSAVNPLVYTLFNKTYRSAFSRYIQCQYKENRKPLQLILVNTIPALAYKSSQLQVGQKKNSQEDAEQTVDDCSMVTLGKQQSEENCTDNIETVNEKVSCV

The source made the active and inactive calls. The rule behind the calls is not given here.

Regarding `COc1ccc2c(CCN(C)C)c[nH]c2c1`, in the assay listed under Danio rerio, the Activity entry is “Dose-dependent effect” and the ECmax came out at 200 µM. The outcome in the assay on Mus musculus [1] was inactive.
`CC(C)CCn1ccc2ccccc21`: the outcome with Cortical neurone [2] was inactive.
`CN(C)CCn1cccc1`: the result in the assay with Cortical neurone [2] was Active.
Consider `COc1cccc2ccn(CCN(C)C)c12`, for which, in the assay with Cortical neurone [2], the outcome was Active.
Take `CN(C)CCn1ccc2cccc(F)c21`: the outcome in the assay with Cortical neurone [2] was Active.
`CNC1(c2ccccc2Cl)CCCCC1=O` (stereo unspecified): the result in the assay with Cortical neurone [3] was Active.
With `CN(C)CCn1cnc2ccccc21`, the outcome in the assay with Cortical neurone [2] was Active.
With `CN(C)CCn1ccc2ccc(OCc3ccccc3)cc21`, in the assay on Cortical neurone [2], the result was Active.
For the compound `COc1ccc2ccn(CCN(C)C)c2c1`, in the assay on Cortical neurone [2], the outcome was Active. For the same compound, in the assay listed under Danio rerio, the Activity result was “Dose-dependent effect” and the ECmax was found to be 200 µM. Besides, the outcome in the assay on Mus musculus [1] was Active.
With `CN(C)CCn1ccc2ccc(F)cc21`, in the assay on Cortical neurone [2], the result was Active.
As for `CN(C)CCn1ccc2cccc(OCc3ccccc3)c21`, the outcome with Cortical neurone [2] was Active.
For the compound `COc1ccc2[nH]cc(CCN(C)C)c2c1` [MEBUFOTENIN], the Activity entry in the assay with Mus musculus [4] and in the assay listed under Danio rerio was “Dose-dependent effect” throughout. Besides, the inhibition entry in assay [5] is “Active”. The compound further gave an ECmax in the assay listed under Danio rerio of 200 µM. In the assay with Cortical neurone [3], the outcome was Active.
`COc1cccc2c1ccn2CCN(C)C`: the outcome with Cortical neurone [2] was inactive.
Turning to `CN(C)CCn1c2ccccc2c2ccccc21`, in the assay with Cortical neurone [2], the outcome was Active.
Take `COc1ccc2c(ccn2CCN(C)C)c1.O=C(O)/C=C/C(=O)O`: the result with Cortical neurone [2] was Active. For the same compound, in the assay listed under Danio rerio, the Activity result was “Dose-dependent effect” and the ECmax is 200 µM. The result with Mus musculus [1] was inactive.
In the case of `CN(C)CCn1ccc2cc(OCc3ccccc3)ccc21`, the result with Cortical neurone [2] was Active.
For the compound `CN(C)CCn1ccc2c(OCc3ccccc3)cccc21`, in the assay with Cortical neurone [2], the outcome was inactive.
For the compound `CN(C)CCc1c[nH]c2ccccc12`, the result in the assay on Cortical neurone [2] and in the assay on Cortical neurone [3] was Active.
In the case of `CN(C)CCn1ccc2cc(F)ccc21`, the outcome with Cortical neurone [2] was Active.
Same read-out and setting: the result for `CN(C)CCn1ccc2c(F)cccc21` reads “inactive”; that for `CN(C)CCn1ccc2ccccc21`, “Active”; that for `CN(C)C(=O)Cn1ccc2ccccc21`, “inactive”.
`CN(C)CCc1cn(C)c2ccccc12`: the outcome with Cortical neurone [2] was Active.
